Source: ChEMBL document CHEMBL1773065, “Impact of the nature of the substituent at the 3-position of 4H-1,2,4-benzothiadiazine 1,1-dioxides on their opening activity toward ATP-sensitive potassium channels” (J Med Chem, 2011)
The source made the active and inactive calls. The calls are words filed in the database; no cut-off is given here.

How the values were obtained:
[1] = organism: Rattus norvegicus; test: Activation of ATP-sensitive potassium channel in extracellular calcium deprived and glucose evoked rat pancreatic islets assessed as reduction in 45Calcium outflow at 50 uM
[2] = Inhibition of glucose induced insulin secretion from rat Pancreatic islet assessed as percentage of residual insulin release at 10 uM; type: functional
Outline: (§1)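 Isolated rat pancreatic islets incubated with 16.7 mM glucose and drug at 0.1–50 μM. Result is insulin release as a percentage of residual release, mean ± SEM (n).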

[3] = organism: Rattus norvegicus; test: Activation of ATP-sensitive potassium channel in glucose and extracellular calcium evoked rat pancreatic islets assessed as decrease in insulin output at 50 uM; conditions: TDE = time-dependent effect
[4] = organism: Rattus norvegicus; test: Activation of ATP-sensitive potassium channel in glucose and extracellular calcium evoked rat pancreatic islets assessed as reduction in 45Calcium outflow at 50 uM
[5] = Inhibition of glucose induced insulin secretion from rat Pancreatic islet assessed as percentage of residual insulin release at 50 uM; type: functional; outline: as §1
[6] = Myorelaxant effect in KCl-induced precontracted rat aorta ring VSMC; type: functional, tissue-based
Outline: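 Rat aortic rings precontracted with 30 mM KCl. EC50 is the drug concentration giving 50% relaxation, mean ± SEM (n).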

[7] = Myorelaxant effect in Wistar rat uterus smooth muscle assessed as inhibition of contractions induced by continuous superfusion of oxytocin in absence ATP-sensitive potassium channel blocker glibenclamide; type: functional
Outline: (§2)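 Rat uterus continuously superfused with 50 mU/L oxytocin. Mean of three contraction AUCs set as 100%, then drug added at increasing concentrations, with no glibenclamide or with 1 or 10 μM glibenclamide present continuously. EC50 is the concentration giving 50% residual contraction, mean ± SEM (n).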

[8] = organism: Rattus norvegicus; test: Activation of ATP-sensitive potassium channel in glucose and extracellular calcium evoked rat pancreatic islets assessed as increase in 86Rb outflow measured per min
Outline: (§3)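 Prelabeled rat pancreatic islets, perifused throughout with 5.6 mM glucose and extracellular Ca2+. Drug added at 10 or 50 μM, then withdrawn. Read-out is the increase in 86Rb outflow rate, in %/min. Six individual experiments.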

[9] = organism: Rattus norvegicus; test: Activation of ATP-sensitive potassium channel in glucose and extracellular calcium evoked rat pancreatic islets assessed as increase in 86Rb outflow measured per min at 10 uM; outline: as §3
[10] = organism: Rattus norvegicus; test: Activation of ATP-sensitive potassium channel in glucose and extracellular calcium evoked rat pancreatic islets assessed as increased 86Rb outflow at 50 uM by radioisotopic and fluorimetric method in presence of 10 uM ATP-sensitive potassium channel blocker glibenclamide
Outline: (§4)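 Prelabeled, perifused rat pancreatic islets in 5.6 mM glucose with extracellular Ca2+. Drug given at 10 or 50 μM with 10 μM glibenclamide present continuously in the medium. Read-out is 86Rb outflow rate. Six individual experiments.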

[11] = organism: Rattus norvegicus; test: Activation of ATP-sensitive potassium channel in glucose and extracellular calcium evoked rat pancreatic islets assessed as increase in 86Rb outflow measured per min at 50 uM; outline: as §3
[12] = organism: Rattus norvegicus; test: Activation of ATP-sensitive potassium channel in rat pancreatic islets assessed as decrease in insulinotropic glucose concentration-mediated cytosolic calcium level by fluorimetry
[13] = Myorelaxant effect in Wistar rat uterus smooth muscle assessed as inhibition of contractions induced by bolus of oxytocin injected in superfusion system at 50 uM; type: functional; design: scale not given: the % may be the effect or the level left
Outline: (§5)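 Uteri from fed Wistar rats (150–200 g) given diethylstilboestrol dipropionate i.m. the day before. Tissue superfused; after 30 min stabilization, 20 mU oxytocin boluses given every 10 min until contractions (AUC) were constant. Three or more boluses per drug concentration (10, 50, 100 μM). Mean AUC expressed as percentage of the drug-free response.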

[14] = Inhibition of glucose induced insulin secretion from rat Pancreatic islet assessed as percentage of residual insulin release; type: functional; outline: as §1
[15] = Dissociation constant, pKa of the compound; type: physicochemical
Outline: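 pKa determined by UV spectrophotometry at 25 °C. Spectra recorded in aqueous buffers from pH 5 to 12.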

[16] = organism: Rattus norvegicus; test: Activation of ATP-sensitive potassium channel in glucose and extracellular calcium evoked rat pancreatic islets assessed as increased 86Rb outflow at 10 uM by radioisotopic and fluorimetric method in presence of 10 uM ATP-sensitive potassium channel blocker glibenclamide; outline: as §4
[17] = Myorelaxant effect in Wistar rat uterus smooth muscle assessed as inhibition of contractions induced by bolus of oxytocin injected in superfusion system at 10 uM; type: functional; design: scale not given: the % may be the effect or the level left; outline: as §5
[18] = Myorelaxant effect in Wistar rat uterus smooth muscle assessed as inhibition of contractions induced by bolus of oxytocin injected in superfusion system at 100 uM; type: functional; design: scale not given: the % may be the effect or the level left; outline: as §5
[19] = organism: Rattus norvegicus; test: Activation of ATP-sensitive potassium channel in glucose and extracellular calcium evoked rat pancreatic islets assessed as reduced 45Calcium outflow at 50 uM in presence of extracellular potassium ion; design: scale not given: the % may be the effect or the level left
Outline: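 Prelabeled, perifused rat pancreatic islets exposed throughout to 2.8 mM glucose and extracellular Ca2+. Extracellular K+ raised suddenly from 5 to 50 mM, with or without 50 μM drug in the basal medium. Read-out is the magnitude of the increase in 45Ca outflow, in %/min.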

[20] = Inhibition of glucose induced insulin secretion from rat Pancreatic islet assessed as percentage of residual insulin release at 0.1 uM; type: functional
Outline: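 Isolated rat pancreatic islets incubated with test drug in the presence of 16.7 mM glucose. Insulin release was measured and expressed as percentage of residual insulin release, given as mean ± SEM with number of determinations (n).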

[21] = Myorelaxant effect in Wistar rat uterus smooth muscle assessed as inhibition of contractions induced by continuous superfusion of oxytocin in presence of 10 uM ATP-sensitive potassium channel blocker glibenclamide; type: functional; outline: as §2
[22] = Myorelaxant effect in Wistar rat uterus smooth muscle assessed as inhibition of contractions induced by continuous superfusion of oxytocin in presence of 1 uM ATP-sensitive potassium channel blocker glibenclamide; type: functional; outline: as §2
[23] = organism: Rattus norvegicus; test: Activation of ATP-sensitive potassium channel in rat aorta rings assessed as increased 86Rb outflow at 100 uM in presence of 10 uM ATP-sensitive potassium channel blocker glibenclamide; type: tissue-based
Outline: (§6)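 Prelabeled rat aortic rings perifused throughout with or without 10 μM glibenclamide. Drug applied at 100 μM. Read-out is 86Rb outflow. Four to five individual experiments.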

[24] = organism: Rattus norvegicus; test: Activation of ATP-sensitive potassium channel in rat aorta rings assessed as increased 86Rb outflow at 100 uM in absence of ATP-sensitive potassium channel blocker glibenclamide; type: tissue-based; outline: as §6
[25] = Inhibition of glucose induced insulin secretion from rat Pancreatic islet assessed as percentage of residual insulin release at 1 uM; type: functional; outline: as §1

For `COc1ccc2c(c1)S(=O)(=O)NC(NC(C)C)=N2`, the Activity [1] was “inactive”, the Activity [2] was 8.5% and the Activity [3] was “tde”. For the same compound, the Activity [4] was “Active” and the Activity [5] was 4.4%.
Work on `CC(C)CSC1=NS(=O)(=O)c2cc(Cl)ccc2N1` yielded an EC50 [6] of 6.2 µM and an EC50 [7] of 13.5 µM.
In the case of `CC(C)OC1=NS(=O)(=O)c2cc(Cl)ccc2N1`, the Activity [8] is reported as “Dose-dependent effect”, the Activity [9] is reported as 0.23% and the Activity [1] is reported as “inactive”. For the same compound, the Activity [10] was “inactive”, the Activity [2] was 77.3% and the Activity [11] was 1.32%. The Activity [12] was “Active”, the Activity [13] was 85.8% and the IC50 [14] was 19.1 µM. The pKa [15] was 8, the Activity [3] was “tde” and the Activity [16] was “inactive”. The Activity [4] was “Active”, the Activity [17] was 88% and the Activity [18] was 68.7%. It also gave an Activity [19] of 1.12%, an EC50 [6] of 22.7 µM and an Activity [5] of 17.5%.
`Cc1ccc2c(c1)S(=O)(=O)N=C(SC(C)C)N2` gave an Activity [2] of 77%.
`COc1ccc2c(c1)S(=O)(=O)N=C(OC(C)C)N2` gave an Activity [2] of 80.8%.
`CC(C)OC1=NS(=O)(=O)c2ccccc2N1` gave an Activity [2] of 90.4%.
Work on `CC(C)SC1=NS(=O)(=O)c2ccccc2N1` yielded an Activity [2] of 93.9%.
For `CC(C)[S+]([O-])C1=NS(=O)(=O)c2cc(Cl)ccc2N1` (stereo not given), the Activity [2] was 92.3% and the Activity [5] was 89.8%.
With `CC(C)NC1=NS(=O)(=O)c2cc(Br)ccc2N1` the Activity [2] was 8.1%, the Activity [20] was 91% and the Activity [5] was 6.7%.
With `CC(C)SC1=NS(=O)(=O)c2ccc(Br)cc2N1` the Activity [2] was 87% and the Activity [5] was 33.8%.
In the case of `CC(C)SC1=NS(=O)(=O)c2cc(F)ccc2N1`, the Activity [2] is reported as 88.7% and the Activity [5] is reported as 55.1%.
In the case of `CC(C)OC1=NS(=O)(=O)c2cc(Cl)c(Cl)cc2N1`, the Activity [2] is reported as 73.7%.
With `CC(SC1=NS(=O)(=O)c2cc(Cl)ccc2N1)c1ccccc1` (racemic) the EC50 [21] was 24.2 µM, the EC50 [22] was 6.8 µM and the EC50 [6] was 5.4 µM. For the same compound, the EC50 [7] was 4.4 µM.
`CC(C)SC1=NS(=O)(=O)c2cc(Cl)c(Cl)cc2N1` showed an Activity [2] of 70% and an Activity [5] of 12.9%.
With `CC(C)SC1=NS(=O)(=O)c2ccc(Cl)cc2N1` the Activity [2] was 80.2% and the Activity [5] was 44%.
`CC(C)SC1=NS(=O)(=O)c2cc(Cl)ccc2N1` gave an Activity [2] of 104%, an Activity [13] of 54.7% and an IC50 [14] of 50 µM. The pKa [15] was 7.01, the Activity [17] was 98.8% and the Activity [18] was 2.3%. For the same compound, the EC50 [6] was 23 µM, the EC50 [7] was over 30 µM and the Activity [5] was 51.3%.
Compound `CC(C)CC1=NS(=O)(=O)c2cc(F)ccc2N1` has an Activity [2] of 75.3%.
In the case of `CC(C)CC1=NS(=O)(=O)c2cc(Cl)ccc2N1`, the Activity [23] is reported as “inactive”, the Activity [2] is reported as 43.2% and the Activity [13] is reported as 64.7%. For the same compound, the IC50 [14] was 5.8 µM, the Activity [24] was “Active” and the pKa [15] was 8.52. It also gave an Activity [17] of 73.9%, an Activity [18] of 55% and an EC50 [6] of 5.8 µM. It also gave an Activity [5] of 21%.
`CC(C)CC1=NS(=O)(=O)c2cc(Br)ccc2N1` gave an Activity [2] of 61.8% and an Activity [25] of 85.8%.
With `CC(C)SC1=NS(=O)(=O)c2cc(Br)ccc2N1` the Activity [2] was 90.3% and the Activity [5] was 47.3%.
Compound `CC(N/C(=N\C#N)Nc1ccncc1)C(C)(C)C` (racemic) [PINACIDIL ANHYDROUS] has an Activity [13] of 42.7%, an IC50 [14] of 202 µM and an EC50 [21] of 28.3 µM. For the same compound, the Activity [17] was 44.9%, the Activity [18] was 38.1% and the EC50 [22] was 8.1 µM. The EC50 [6] was 0.62 µM and the EC50 [7] was 1.3 µM.
With `CC(C)NC1=NS(=O)(=O)c2cc(Cl)ccc2N1` the Activity [13] was 95%, the IC50 [14] was 0.55 µM and the Activity [17] was 94.4%. The Activity [18] was 75.6%.
In the case of `O=S1(=O)N=C(SCc2ccccc2)Nc2ccc(Cl)cc21`, the EC50 [6] is reported as 5.4 µM and the EC50 [7] is reported as 11.7 µM.
`CC1=Nc2ccc(Cl)cc2S(=O)(=O)N1` [DIAZOXIDE] showed an Activity [13] of 76.3%, an IC50 [14] of 18.4 µM and an Activity [17] of 93.8%. It also gave an Activity [18] of 67.7% and an EC50 [7] of over 30 µM.
Compound `CC(C)OC1=NS(=O)(=O)c2cc(F)ccc2N1` has an Activity [2] of 87.5% and an Activity [5] of 44.1%.
Compound `Cc1ccc2c(c1)S(=O)(=O)N=C(OC(C)C)N2` has an Activity [2] of 79.5%.
In the case of `CC(C)NC1=NS(=O)(=O)c2ccccc2N1`, the Activity [2] is reported as 34.9% and the Activity [25] is reported as 73.7%.
`CC(C)NC1=NS(=O)(=O)c2cc(F)ccc2N1` showed an Activity [2] of 3.7% and an Activity [5] of 3.3%.
`CC(C)OC1=NS(=O)(=O)c2cc(Br)ccc2N1` showed an Activity [2] of 62.5%.
Work on `CC(C)NC1=NS(=O)(=O)c2ccc(Cl)cc2N1` yielded an Activity [2] of 7.5%, an Activity [20] of 76.7% and an Activity [5] of 6.4%.
In the case of `CC(C)CC1=NS(=O)(=O)c2ccccc2N1`, the Activity [2] is reported as 85.2%.
For `Cc1ccc2c(c1)S(=O)(=O)N=C(NC(C)C)N2`, the Activity [2] was 8.5%, the Activity [25] was 71.3% and the Activity [5] was 3.5%.
